Reference: ChEMBL document CHEMBL1268908, “Design, synthesis, radiolabeling, and in vivo evaluation of carbon-11 labeled N-[2-[4-(3-cyanopyridin-2-yl)piperazin-1-yl]ethyl]-3-methoxybenzamide, a potential positron emission tomography tracer for the dopamine D(4) receptors” (J Med Chem, 2010)

Tests used:
Assay type in all cases: ADME, organism-based, Macaca mulatta
[1] = Biodistribution in rhesus monkey occipital lobe at 150.3 MBq, iv after 6.5 mins; settings: in vivo
Striatum [2] = test: Biodistribution in rhesus monkey striatum at 150.3 MBq, iv after 45 mins; settings: in vivo, 0.75 h
Hippocampus [3] = test: Biodistribution in rhesus monkey hippocampus at 150.3 MBq, iv after 6.5 mins; settings: in vivo
Summary of the method: (§1)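 Male rhesus monkey under ketamine 10 mg/kg im, head fixed; 20 min 68Ge-68Ga transmission scan, then 90 min dynamic 3D PET (6×0.5, 7×1, 20×2, 8×5 min frames) after iv [11C]-labelled tracer in saline, specific radioactivity about 2.9 TBq/μmol at injection. Regions defined on T1-weighted MRI; uptake expressed as % injected dose per mL.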

Hippocampus [4] = test: Biodistribution in rhesus monkey hippocampus at 150.3 MBq, iv after 8.5 mins; settings: in vivo; summary of the method: as §1
Hippocampus [5] = test: Biodistribution in rhesus monkey hippocampus at 150.3 MBq, iv after 82.5 mins; settings: in vivo, 1.375 h; summary of the method: as §1
[6] = Biodistribution in rhesus monkey cerebellum at 150.3 MBq, iv after 3.5 mins; settings: in vivo
Summary of the method: (§2)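 Male rhesus monkey under ketamine (10 mg/kg im) with head fixation. After a 20 min 68Ge-68Ga transmission scan, the [11C]-labelled tracer in saline (pH 7.4) was injected iv, at 2.9 TBq/μmol specific radioactivity at injection. A dynamic 3D PET scan followed over 90 min (6×0.5, 7×1, 20×2, 8×5 min frames). Regions were defined on T1-weighted 1.5 T MRI, and uptake is given as %ID/mL.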

Striatum [7] = test: Biodistribution in rhesus monkey striatum at 150.3 MBq, iv after 13 mins; settings: in vivo
Hippocampus [8] = test: Biodistribution in rhesus monkey hippocampus at 150.3 MBq, iv after 23 mins; settings: in vivo
Summary of the method: (§3)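 Single male rhesus monkey anesthetized with ketamine 10 mg/kg im, head fixed. Attenuation correction by 20 min 68Ge-68Ga transmission scan. [11C]-tracer in saline (pH 7.4) given iv, specific radioactivity 2.9 TBq/μmol at injection. Dynamic 3D PET emission scan over 90 min in frames of 0.5 to 5 min. MRI T1 images used to define VOIs. Uptake expressed as […].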

Hippocampus [9] = test: Biodistribution in rhesus monkey hippocampus at 150.3 MBq, iv after 1.75 mins; settings: in vivo, 105 s; summary of the method: as §3
Striatum [10] = test: Biodistribution in rhesus monkey striatum at 150.3 MBq, iv after 29 mins; settings: in vivo
Hippocampus [11] = test: Biodistribution in rhesus monkey hippocampus at 150.3 MBq, iv after 27 mins; settings: in vivo, 0.45 h; summary of the method: as §3
[12] = Biodistribution in rhesus monkey cingulate cortex at 150.3 MBq, iv after 2.25 mins; settings: in vivo, 135 s; summary of the method: as §2
[13] = Biodistribution in rhesus monkey cingulate cortex at 150.3 MBq, iv after 37 mins; settings: in vivo; summary of the method: as §2
[14] = Biodistribution in rhesus monkey entorhinal cortex at 150.3 MBq, iv after 62.5 mins; settings: in vivo; summary of the method: as §3
Striatum [15] = test: Biodistribution in rhesus monkey striatum at 150.3 MBq, iv after 1.75 mins; settings: in vivo, 105 s
[16] = Biodistribution in rhesus monkey cingulate cortex at 150.3 MBq, iv after 8.5 mins; settings: in vivo; summary of the method: as §3
[17] = Biodistribution in rhesus monkey retina at 150.3 MBq, iv after 11 mins; settings: in vivo
[18] = Biodistribution in rhesus monkey cerebellum at 150.3 MBq, iv after 27 mins; settings: in vivo, 0.45 h; summary of the method: as §2
Striatum [19] = test: Biodistribution in rhesus monkey striatum at 150.3 MBq, iv after 41 mins; settings: in vivo
[20] = Biodistribution in rhesus monkey retina at 150.3 MBq, iv after 3.5 mins; settings: in vivo
Striatum [21] = test: Biodistribution in rhesus monkey striatum at 150.3 MBq, iv after 7.5 mins; settings: in vivo, 0.125 h
Hippocampus [22] = test: Biodistribution in rhesus monkey hippocampus at 150.3 MBq, iv after 11 mins; settings: in vivo; summary of the method: as §3
Hippocampus [23] = test: Biodistribution in rhesus monkey hippocampus at 150.3 MBq, iv after 43 mins; settings: in vivo; summary of the method: as §1
[24] = Biodistribution in rhesus monkey cingulate cortex at 150.3 MBq, iv after 25 mins; settings: in vivo; summary of the method: as §2
[25] = Biodistribution in rhesus monkey cingulate cortex at 150.3 MBq, iv after 57.5 mins; settings: in vivo; summary of the method: as §3
Hippocampus [26] = test: Biodistribution in rhesus monkey hippocampus at 150.3 MBq, iv after 49 mins; settings: in vivo; summary of the method: as §1
Striatum [27] = test: Biodistribution in rhesus monkey striatum at 150.3 MBq, iv after 37 mins; settings: in vivo
Striatum [28] = test: Biodistribution in rhesus monkey striatum at 150.3 MBq, iv after 2.75 mins; settings: in vivo, 165 s
[29] = Biodistribution in rhesus monkey entorhinal cortex at 150.3 MBq, iv after 41 mins; settings: in vivo; summary of the method: as §3
[30] = Biodistribution in rhesus monkey cerebellum at 150.3 MBq, iv after 13 mins; settings: in vivo; summary of the method: as §2
[31] = Biodistribution in rhesus monkey cerebellum at 150.3 MBq, iv after 0.25 mins; settings: in vivo, 15 s; summary of the method: as §2
Striatum [32] = test: Biodistribution in rhesus monkey striatum at 150.3 MBq, iv after 57.5 mins; settings: in vivo
[33] = Biodistribution in rhesus monkey entorhinal cortex at 150.3 MBq, iv after 0.75 mins; settings: in vivo, 45 s; summary of the method: as §3
Striatum [34] = test: Biodistribution in rhesus monkey striatum at 150.3 MBq, iv after 47 mins; settings: in vivo
[35] = Biodistribution in rhesus monkey cingulate cortex at 150.3 MBq, iv after 21 mins; settings: in vivo, 0.35 h; summary of the method: as §2
Hippocampus [36] = test: Biodistribution in rhesus monkey hippocampus at 150.3 MBq, iv after 3.5 mins; settings: in vivo; summary of the method: as §1
[37] = Biodistribution in rhesus monkey retina at 150.3 MBq, iv after 45 mins; settings: in vivo, 0.75 h
Striatum [38] = test: Biodistribution in rhesus monkey striatum at 150.3 MBq, iv after 31 mins; settings: in vivo
Striatum [39] = test: Biodistribution in rhesus monkey striatum at 150.3 MBq, iv after 3.5 mins; settings: in vivo
Hippocampus [40] = test: Biodistribution in rhesus monkey hippocampus at 150.3 MBq, iv after 19 mins; settings: in vivo; summary of the method: as §3
[41] = Biodistribution in rhesus monkey entorhinal cortex at 150.3 MBq, iv after 4.5 mins; settings: in vivo, 0.075 h; summary of the method: as §3
[42] = Biodistribution in rhesus monkey entorhinal cortex at 150.3 MBq, iv after 29 mins; settings: in vivo; summary of the method: as §3
Hippocampus [43] = test: Biodistribution in rhesus monkey hippocampus at 150.3 MBq, iv after 2.75 mins; settings: in vivo, 165 s; summary of the method: as §3
[44] = Biodistribution in rhesus monkey cerebellum at 150.3 MBq, iv after 15 mins; settings: in vivo, 0.25 h; summary of the method: as §2
[45] = Biodistribution in rhesus monkey occipital lobe at 150.3 MBq, iv after 23 mins; settings: in vivo; summary of the method: as §1
[46] = Biodistribution in rhesus monkey cingulate cortex at 150.3 MBq, iv after 0.25 mins; settings: in vivo, 15 s; summary of the method: as §2
[47] = Biodistribution in rhesus monkey cerebellum at 150.3 MBq, iv after 47 mins; settings: in vivo; summary of the method: as §2
Striatum [48] = test: Biodistribution in rhesus monkey striatum at 150.3 MBq, iv after 9.5 mins; settings: in vivo
[49] = Biodistribution in rhesus monkey cingulate cortex at 150.3 MBq, iv after 82.5 mins; settings: in vivo, 1.375 h; summary of the method: as §3

SMILES: [11CH3]Oc1cccc(C(=O)NCCN2CCN(c3ncccc3C#N)CC2)c1
- Drug uptake [1]: 30.03 kBq/ml
- Drug uptake (Striatum [2]): 11.04 kBq/ml
- Drug uptake (Hippocampus [3]): 37.33 kBq/ml
- Drug uptake (Hippocampus [4]): 30.9853 kBq/ml
- Drug uptake (Hippocampus [5]): 8.042 kBq/ml
- Drug uptake [6]: 38.562 kBq/ml
- Drug uptake (Striatum [7]): 24.68 kBq/ml
- Drug uptake (Hippocampus [8]): 17.98 kBq/ml
- Drug uptake (Hippocampus [9]): 50.86 kBq/ml
- Drug uptake (Striatum [10]): 15.32 kBq/ml
- Drug uptake (Hippocampus [11]): 15.74 kBq/ml
- Drug uptake [12]: 50.61 kBq/ml
- Drug uptake [13]: 11.95 kBq/ml
- Drug uptake [14]: 10.43 kBq/ml
- Drug uptake (Striatum [15]): 56.85 kBq/ml
- Drug uptake [16]: 30.4104 kBq/ml
- Drug uptake [17]: 49.56 kBq/ml
- Drug uptake [18]: 15.14 kBq/ml
- Drug uptake (Striatum [19]): 11.2 kBq/ml
- Drug uptake [20]: 39.59 kBq/ml
- Drug uptake (Striatum [21]): 34.7 kBq/ml
- Drug uptake (Hippocampus [22]): 27 kBq/ml
- Drug uptake (Hippocampus [23]): 10.83 kBq/ml
- Drug uptake [24]: 16.82 kBq/ml
- Drug uptake [25]: 10.34 kBq/ml
- Drug uptake (Hippocampus [26]): 9.828 kBq/ml
- Drug uptake (Striatum [27]): 12.6 kBq/ml
- Drug uptake (Striatum [28]): 50.12 kBq/ml
- Drug uptake [29]: 11.877 kBq/ml
- Drug uptake [30]: 21.2714 kBq/ml
- Drug uptake [31]: 40.52 kBq/ml
- Drug uptake (Striatum [32]): 9.776 kBq/ml
- Drug uptake [33]: 36.57 kBq/ml
- Drug uptake (Striatum [34]): 10.6 kBq/ml
- Drug uptake [35]: 17.1 kBq/ml
- Drug uptake (Hippocampus [36]): 43.93 kBq/ml
- Drug uptake [37]: 56.64 kBq/ml
- Drug uptake (Striatum [38]): 14.4435 kBq/ml
- Drug uptake (Striatum [39]): 46.0188 kBq/ml
- Drug uptake (Hippocampus [40]): 18.77 kBq/ml
- Drug uptake [41]: 33.7 kBq/ml
- Drug uptake [42]: 15.05 kBq/ml
- Drug uptake (Hippocampus [43]): 47.34 kBq/ml
- Drug uptake [44]: 19.28 kBq/ml
- Drug uptake [45]: 15.16 kBq/ml
- Drug uptake [46]: 46.02 kBq/ml
- Drug uptake [47]: 10.15 kBq/ml
- Drug uptake (Striatum [48]): 31.24 kBq/ml
- Drug uptake [49]: 9.311 kBq/ml
